Source: ChEMBL document CHEMBL1833943, “Synthesis and structure-activity relationships of varied ether linker analogues of the antitubercular drug (6S)-2-nitro-6-{[4-(trifluoromethoxy)benzyl]oxy}-6,7-dihydro-5h-imidazo[2,1-b][1,3]oxazine (PA-824)” (J Med Chem, 2011)
In brackets after ≈: the same amount, converted by molar mass.

How the values were obtained:
[1] = tested on: Mycobacterium tuberculosis; test: Antituberculosis activity against Mycobacterium tuberculosis H37Rv under aerobic conditions by microplate alamar blue assay; format: functional
[2] = tested on: Mycobacterium tuberculosis; test: Antituberculosis activity against Mycobacterium tuberculosis H37Rv under anaerobic conditions by fluorescence based low-oxygen-recovery assay; format: functional
[3] = Aqueous solubility of the compound in water at pH 7 by HPLC analysis; format: physicochemical
Outline: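 Solubility measured in water at pH 7 and 20 °C, quantified by HPLC.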

Row | SMILES | MIC [1] | MIC [2] | solubility [3]
1 | O=[N+]([O-])c1cn2c(n1)OC[C@@H](OCCCC#Cc1ccc(-c3ccc(F)cc3)cc1)C2 | 0.07 µM (≈ 0.0295 µg/mL) | 1.6 µM (≈ 0.674 µg/mL) | 
2 | O=[N+]([O-])c1cn2c(n1)OC[C@@H](OCCCC#Cc1ccc(-c3ccc(C(F)(F)F)cc3)cc1)C2 | 0.085 µM (≈ 0.0401 µg/mL) | > 128 µM | 
3 | O=[N+]([O-])c1cn2c(n1)OC[C@@H](OCCCC#Cc1ccc(-c3ccc(C(F)(F)F)nc3)cc1)C2 | 0.11 µM (≈ 0.052 µg/mL) | 63 µM (≈ 29.8 µg/mL) | 
4 | O=[N+]([O-])c1cn2c(n1)OC[C@@H](OCCCC#Cc1ccc(-c3ccc(OC(F)F)cc3)cc1)C2 | 0.035 µM (≈ 0.0164 µg/mL) | 39 µM (≈ 18.3 µg/mL) | 
5 | O=[N+]([O-])c1cn2c(n1)OC[C@@H](Oc1cc(-c3ccc(C(F)(F)F)nc3)ncn1)C2 | 3 µM (≈ 1.22 µg/mL) | 62 µM (≈ 25.3 µg/mL) | 
6 | O=[N+]([O-])c1cn2c(n1)OC[C@@H](Oc1ccc(-c3ccc(F)cc3)cn1)C2 | 0.37 µM (≈ 0.132 µg/mL) | 15 µM (≈ 5.34 µg/mL) | 
7 | O=[N+]([O-])c1cn2c(n1)OC[C@@H](Oc1ccc(-c3ccc(C(F)(F)F)cc3)cn1)C2 | 0.1 µM (≈ 0.0406 µg/mL) | 12 µM (≈ 4.88 µg/mL) | 
8 | O=[N+]([O-])c1cn2c(n1)OC[C@@H](Oc1ccc(-c3ccc(C(F)(F)F)nc3)cn1)C2 | 0.42 µM (≈ 0.171 µg/mL) | 14 µM (≈ 5.7 µg/mL) | 
9 | O=[N+]([O-])c1cn2c(n1)OC[C@@H](Oc1ccc(-c3ccc(OC(F)(F)F)cc3)nc1)C2 | 0.14 µM (≈ 0.0591 µg/mL) | 1.5 µM (≈ 0.633 µg/mL) | 0.27 µg/mL (≈ 0.639 µM)
10 | O=[N+]([O-])c1cn2c(n1)OC[C@@H](Oc1ccc(-c3ccc(F)cc3)nc1)C2 | 0.5 µM (≈ 0.178 µg/mL) | 5.6 µM (≈ 2 µg/mL) | 
11 | O=[N+]([O-])c1cn2c(n1)OC[C@@H](Oc1ccc(-c3ccc(C(F)(F)F)cc3)nc1)C2 | 0.78 µM (≈ 0.317 µg/mL) | 1.2 µM (≈ 0.488 µg/mL) | 
12 | O=[N+]([O-])c1cn2c(n1)OC[C@@H](Oc1ccc(-c3ccc(C(F)(F)F)nc3)nc1)C2 | 0.45 µM (≈ 0.183 µg/mL) | 17 µM (≈ 6.92 µg/mL) | 
13 | O=[N+]([O-])c1cn2c(n1)OC[C@@H](Oc1ncc(-c3ccc(F)cc3)cn1)C2 | 1.6 µM (≈ 0.572 µg/mL) | 7.4 µM (≈ 2.64 µg/mL) | 
14 | O=[N+]([O-])c1cn2c(n1)OC[C@@H](Oc1ncc(-c3ccc(C(F)(F)F)cc3)cn1)C2 | 0.21 µM (≈ 0.0855 µg/mL) | 3 µM (≈ 1.22 µg/mL) | 
15 | O=[N+]([O-])c1cn2c(n1)OC[C@@H](Oc1ncc(-c3ccc(C(F)(F)F)nc3)cn1)C2 | 1.3 µM (≈ 0.531 µg/mL) | 17 µM (≈ 6.94 µg/mL) | 
16 | CC(O[C@@H]1COc2nc([N+](=O)[O-])cn2C1)c1ccc(-c2ccc(F)cc2)cc1 (stereo partly drawn) | 0.22 µM (≈ 0.0843 µg/mL) | 1.3 µM (≈ 0.498 µg/mL) | 
17 | CC(O[C@@H]1COc2nc([N+](=O)[O-])cn2C1)c1ccc(-c2ccc(C(F)(F)F)cc2)cc1 (stereo partly drawn) | 0.18 µM (≈ 0.078 µg/mL) | 2.2 µM (≈ 0.953 µg/mL) | 
18 | CC(O[C@@H]1COc2nc([N+](=O)[O-])cn2C1)c1ccc(-c2ccc(C(F)(F)F)nc2)cc1 (stereo partly drawn) | 0.39 µM (≈ 0.169 µg/mL) | 4.3 µM (≈ 1.87 µg/mL) | 

Row | SMILES | MIC [1] | MIC [2] | solubility [3]
19 | O=[N+]([O-])c1cn2c(n1)OC[C@@H](Oc1ccc(-c3ccc(F)cc3)cc1)C2 | 0.31 µM (≈ 0.11 µg/mL) | 1.2 µM (≈ 0.426 µg/mL) | 
20 | O=[N+]([O-])c1cn2c(n1)OC[C@@H](Oc1ccc(-c3ccc(C(F)(F)F)cc3)cc1)C2 | 0.39 µM (≈ 0.158 µg/mL) | > 128 µM | 
21 | O=[N+]([O-])c1cn2c(n1)OC[C@@H](Oc1ccc(-c3ccc(C(F)(F)F)nc3)cc1)C2 | 0.51 µM (≈ 0.207 µg/mL) | 4.1 µM (≈ 1.67 µg/mL) | 
22 | O=[N+]([O-])c1cn2c(n1)OC[C@@H](Oc1cccc(-c3ccc(OC(F)(F)F)cc3)n1)C2 | 0.24 µM (≈ 0.101 µg/mL) | 3.3 µM (≈ 1.39 µg/mL) | 0.12 µg/mL (≈ 0.284 µM)
23 | O=[N+]([O-])c1cn2c(n1)OC[C@@H](Oc1cccc(-c3ccc(F)cc3)n1)C2 | 3.2 µM (≈ 1.14 µg/mL) | 27 µM (≈ 9.62 µg/mL) | 
24 | O=[N+]([O-])c1cn2c(n1)OC[C@@H](Oc1cccc(-c3ccc(C(F)(F)F)cc3)n1)C2 | 0.55 µM (≈ 0.223 µg/mL) | 35 µM (≈ 14.2 µg/mL) | 
25 | O=[N+]([O-])c1cn2c(n1)OC[C@@H](Oc1cccc(-c3ccc(C(F)(F)F)nc3)n1)C2 | 5.7 µM (≈ 2.32 µg/mL) | > 128 µM | 
26 | O=[N+]([O-])c1cn2c(n1)OC[C@@H](Oc1cccc(-c3ccc(OC(F)F)cc3)n1)C2 | 0.52 µM (≈ 0.21 µg/mL) | 4.4 µM (≈ 1.78 µg/mL) | 
27 | O=[N+]([O-])c1cn2c(n1)OC[C@@H](Oc1ccnc(-c3ccc(OC(F)(F)F)cc3)c1)C2 | 0.3 µM (≈ 0.127 µg/mL) | 2.6 µM (≈ 1.1 µg/mL) | 0.53 µg/mL (≈ 1.25 µM)
28 | O=[N+]([O-])c1cn2c(n1)OC[C@@H](Oc1ccnc(-c3ccc(F)cc3)c1)C2 | 0.67 µM (≈ 0.239 µg/mL) | 8.5 µM (≈ 3.03 µg/mL) | 
29 | O=[N+]([O-])c1cn2c(n1)OC[C@@H](Oc1ccnc(-c3ccc(C(F)(F)F)cc3)c1)C2 | 0.65 µM (≈ 0.264 µg/mL) | > 128 µM | 
30 | O=[N+]([O-])c1cn2c(n1)OC[C@@H](Oc1ccnc(-c3ccc(C(F)(F)F)nc3)c1)C2 | 14 µM (≈ 5.7 µg/mL) | > 128 µM | 
31 | O=[N+]([O-])c1cn2c(n1)OC[C@@H](Oc1cc(-c3ccc(F)cc3)ccn1)C2 | 5.2 µM (≈ 1.85 µg/mL) | 28 µM (≈ 9.98 µg/mL) | 
32 | O=[N+]([O-])c1cn2c(n1)OC[C@@H](Oc1cc(-c3ccc(C(F)(F)F)cc3)ccn1)C2 | 0.88 µM (≈ 0.358 µg/mL) | 32 µM (≈ 13 µg/mL) | 
33 | O=[N+]([O-])c1cn2c(n1)OC[C@@H](Oc1cc(-c3ccc(C(F)(F)F)nc3)ccn1)C2 | 3 µM (≈ 1.22 µg/mL) | 27 µM (≈ 11 µg/mL) | 
34 | O=[N+]([O-])c1cn2c(n1)OC[C@@H](Oc1cc(-c3ccc(F)cc3)ncn1)C2 | 0.99 µM (≈ 0.354 µg/mL) | 15 µM (≈ 5.36 µg/mL) | 
35 | O=[N+]([O-])c1cn2c(n1)OC[C@@H](Oc1cc(-c3ccc(C(F)(F)F)cc3)ncn1)C2 | 0.8 µM (≈ 0.326 µg/mL) | 17 µM (≈ 6.92 µg/mL) | 
